Data taken from ChEMBL document CHEMBL1765020, “Synthesis and structure-affinity relationships of novel dibenzylideneacetone derivatives as probes for β-amyloid plaques” (J Med Chem, 2011).

What was measured:
Lung [1] = experiment: Biodistribution in ddY mouse lung at 1 uCi/100 uL, iv after 120 mins by gamma counting; type: ADME, organism-based; settings: in vivo, 2 h
Lung [2] = experiment: Biodistribution in ddY mouse lung at 1 uCi/100 uL, iv after 2 mins by gamma counting; type: ADME, organism-based; settings: in vivo
Spleen [3] = experiment: Biodistribution in ddY mouse spleen at 1 uCi/100 uL, iv after 120 mins by gamma counting; type: ADME, organism-based; settings: in vivo, 2 h
Liver [4] = experiment: Biodistribution in ddY mouse liver at 1 uCi/100 uL, iv after 60 mins by gamma counting; type: ADME, organism-based; settings: in vivo, 1 h
Lung [5] = experiment: Biodistribution in ddY mouse lung at 1 uCi/100 uL, iv after 60 mins by gamma counting; type: ADME, organism-based; settings: in vivo, 1 h
Brain [6] = experiment: Biodistribution in ddY mouse brain at 1 uCi/100 uL, iv after 60 mins by gamma counting; type: ADME, organism-based; settings: in vivo, 1 h
Outline: (§1)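 Normal female ddY mice (5 weeks, about 20 g; n = 4 per group) received radiotracer iv. Organs were removed and weighed at 2–120 min and counted in a γ-counter. Percent dose per gram of wet tissue was calculated against diluted aliquots of the injected material and reported as mean ± SD.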

Blood [7] = experiment: Biodistribution in ddY mouse blood at 1 uCi/100 uL, iv after 120 mins by gamma counting; type: ADME, organism-based; settings: in vivo, 2 h; outline: as §1
Thyroid gland [8] = experiment: Biodistribution in ddY mouse thyroid at 1 uCi/100 uL, iv after 15 mins by gamma counting; type: ADME, organism-based; settings: in vivo, 0.25 h
Spleen [9] = experiment: Biodistribution in ddY mouse spleen at 1 uCi/100 uL, iv after 60 mins by gamma counting; type: ADME, organism-based; settings: in vivo, 1 h
Brain [10] = experiment: Biodistribution in ddY mouse brain at 1 uCi/100 uL, iv after 120 mins by gamma counting; type: ADME, organism-based; settings: in vivo, 2 h; outline: as §1
Kidney [11] = experiment: Biodistribution in ddY mouse kidney at 1 uCi/100 uL, iv after 120 mins by gamma counting; type: ADME, organism-based; settings: in vivo, 2 h; outline: as §1
Intestine [12] = experiment: Biodistribution in ddY mouse intestine at 1 uCi/100 uL, iv after 60 mins by gamma counting; type: ADME, organism-based; settings: in vivo, 1 h; outline: as §1
Blood [13] = experiment: Biodistribution in ddY mouse blood at 1 uCi/100 uL, iv after 30 mins by gamma counting; type: ADME, organism-based; settings: in vivo, 0.5 h; outline: as §1
Stomach [14] = experiment: Biodistribution in ddY mouse stomach at 1 uCi/100 uL, iv after 30 mins by gamma counting; type: ADME, organism-based; settings: in vivo, 0.5 h
Stomach [15] = experiment: Biodistribution in ddY mouse stomach at 1 uCi/100 uL, iv after 2 mins by gamma counting; type: ADME, organism-based; settings: in vivo
Kidney [16] = experiment: Biodistribution in ddY mouse kidney at 1 uCi/100 uL, iv after 60 mins by gamma counting; type: ADME, organism-based; settings: in vivo, 1 h
Intestine [17] = experiment: Biodistribution in ddY mouse intestine at 1 uCi/100 uL, iv after 120 mins by gamma counting; type: ADME, organism-based; settings: in vivo, 2 h; outline: as §1
Intestine [18] = experiment: Biodistribution in ddY mouse intestine at 1 uCi/100 uL, iv after 15 mins by gamma counting; type: ADME, organism-based; settings: in vivo, 0.25 h; outline: as §1
Spleen [19] = experiment: Biodistribution in ddY mouse spleen at 1 uCi/100 uL, iv after 30 mins by gamma counting; type: ADME, organism-based; settings: in vivo, 0.5 h
Liver [20] = experiment: Biodistribution in ddY mouse liver at 1 uCi/100 uL, iv after 2 mins by gamma counting; type: ADME, organism-based; settings: in vivo
Thyroid gland [21] = experiment: Biodistribution in ddY mouse thyroid at 1 uCi/100 uL, iv after 120 mins by gamma counting; type: ADME, organism-based; settings: in vivo, 2 h
Heart [22] = experiment: Biodistribution in ddY mouse heart at 1 uCi/100 uL, iv after 60 mins by gamma counting; type: ADME, organism-based; settings: in vivo, 1 h; outline: as §1
Heart [23] = experiment: Biodistribution in ddY mouse heart at 1 uCi/100 uL, iv after 15 mins by gamma counting; type: ADME, organism-based; settings: in vivo, 0.25 h; outline: as §1
Liver [24] = experiment: Biodistribution in ddY mouse liver at 1 uCi/100 uL, iv after 30 mins by gamma counting; type: ADME, organism-based; settings: in vivo, 0.5 h
Heart [25] = experiment: Biodistribution in ddY mouse heart at 1 uCi/100 uL, iv after 30 mins by gamma counting; type: ADME, organism-based; settings: in vivo, 0.5 h; outline: as §1
Brain [26] = experiment: Biodistribution in ddY mouse brain at 1 uCi/100 uL, iv after 2 mins by gamma counting; type: ADME, organism-based; settings: in vivo; outline: as §1
[27] = Partition coefficient, log D of the compound; type: physicochemical; settings: octanol/water
Outline: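 Radiotracer partitioned between n-octanol and PBS: vortexed 3 min at room temperature, centrifuged 5 min at 3000 rpm. Weighed samples of the octanol (100 μL) and buffer (500 μL) layers were counted. log D is the log of the ratio of counts per gram, octanol versus PBS.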

Blood [28] = experiment: Biodistribution in ddY mouse blood at 1 uCi/100 uL, iv after 2 mins by gamma counting; type: ADME, organism-based; settings: in vivo; outline: as §1
Intestine [29] = experiment: Biodistribution in ddY mouse intestine at 1 uCi/100 uL, iv after 30 mins by gamma counting; type: ADME, organism-based; settings: in vivo, 0.5 h; outline: as §1
Intestine [30] = experiment: Biodistribution in ddY mouse intestine at 1 uCi/100 uL, iv after 2 mins by gamma counting; type: ADME, organism-based; settings: in vivo; outline: as §1
Spleen [31] = experiment: Biodistribution in ddY mouse spleen at 1 uCi/100 uL, iv after 15 mins by gamma counting; type: ADME, organism-based; settings: in vivo, 0.25 h
Liver [32] = experiment: Biodistribution in ddY mouse liver at 1 uCi/100 uL, iv after 15 mins by gamma counting; type: ADME, organism-based; settings: in vivo, 0.25 h
Brain [33] = experiment: Biodistribution in ddY mouse brain at 1 uCi/100 uL, iv after 30 mins by gamma counting; type: ADME, organism-based; settings: in vivo, 0.5 h; outline: as §1
Stomach [34] = experiment: Biodistribution in ddY mouse stomach at 1 uCi/100 uL, iv after 60 mins by gamma counting; type: ADME, organism-based; settings: in vivo, 1 h
Thyroid gland [35] = experiment: Biodistribution in ddY mouse thyroid at 1 uCi/100 uL, iv after 30 mins by gamma counting; type: ADME, organism-based; settings: in vivo, 0.5 h
Stomach [36] = experiment: Biodistribution in ddY mouse stomach at 1 uCi/100 uL, iv after 15 mins by gamma counting; type: ADME, organism-based; settings: in vivo, 0.25 h
Heart [37] = experiment: Biodistribution in ddY mouse heart at 1 uCi/100 uL, iv after 2 mins by gamma counting; type: ADME, organism-based; settings: in vivo; outline: as §1
Stomach [38] = experiment: Biodistribution in ddY mouse stomach at 1 uCi/100 uL, iv after 120 mins by gamma counting; type: ADME, organism-based; settings: in vivo, 2 h
Blood [39] = experiment: Biodistribution in ddY mouse blood at 1 uCi/100 uL, iv after 60 mins by gamma counting; type: ADME, organism-based; settings: in vivo, 1 h; outline: as §1
Kidney [40] = experiment: Biodistribution in ddY mouse kidney at 1 uCi/100 uL, iv after 30 mins by gamma counting; type: ADME, organism-based; settings: in vivo, 0.5 h
Liver [41] = experiment: Biodistribution in ddY mouse liver at 1 uCi/100 uL, iv after 120 mins by gamma counting; type: ADME, organism-based; settings: in vivo, 2 h
Lung [42] = experiment: Biodistribution in ddY mouse lung at 1 uCi/100 uL, iv after 15 mins by gamma counting; type: ADME, organism-based; settings: in vivo, 0.25 h
Thyroid gland [43] = experiment: Biodistribution in ddY mouse thyroid at 1 uCi/100 uL, iv after 2 mins by gamma counting; type: ADME, organism-based; settings: in vivo
Heart [44] = experiment: Biodistribution in ddY mouse heart at 1 uCi/100 uL, iv after 120 mins by gamma counting; type: ADME, organism-based; settings: in vivo, 2 h; outline: as §1
Kidney [45] = experiment: Biodistribution in ddY mouse kidney at 1 uCi/100 uL, iv after 15 mins by gamma counting; type: ADME, organism-based; settings: in vivo, 0.25 h; outline: as §1
Spleen [46] = experiment: Biodistribution in ddY mouse spleen at 1 uCi/100 uL, iv after 2 mins by gamma counting; type: ADME, organism-based; settings: in vivo
Lung [47] = experiment: Biodistribution in ddY mouse lung at 1 uCi/100 uL, iv after 30 mins by gamma counting; type: ADME, organism-based; settings: in vivo, 0.5 h
Brain [48] = experiment: Biodistribution in ddY mouse brain at 1 uCi/100 uL, iv after 15 mins by gamma counting; type: ADME, organism-based; settings: in vivo, 0.25 h; outline: as §1
Thyroid gland [49] = experiment: Biodistribution in ddY mouse thyroid at 1 uCi/100 uL, iv after 60 mins by gamma counting; type: ADME, organism-based; settings: in vivo, 1 h
Blood [50] = experiment: Biodistribution in ddY mouse blood at 1 uCi/100 uL, iv after 15 mins by gamma counting; type: ADME, organism-based; settings: in vivo, 0.25 h; outline: as §1
Kidney [51] = experiment: Biodistribution in ddY mouse kidney at 1 uCi/100 uL, iv after 2 mins by gamma counting; type: ADME, organism-based; settings: in vivo; outline: as §1
Brain [52] = experiment: Ratio of drug uptake in ddY mouse brain at 1 uCi/100 uL, iv after 2 mins to drug uptake in ddY mouse brain at 1 uCi/100 uL, iv after 60 mins; type: ADME, organism-based; settings: in vivo
Outline: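 Normal female ddY mice (5 weeks) received the radiotracer iv, and brain uptake (% ID/g, n = 4) was measured by gamma counting at 2 and 60 min. The index is brain uptake at 2 min divided by brain uptake at 60 min.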

- Drug uptake (Lung [1]): 2.82 % ID/g
- Drug uptake (Lung [2]): 9.25 % ID/g
- Drug uptake (Spleen [3]): 1.13 % ID/g
- Drug uptake (Liver [4]): 16.43 % ID/g
- Drug uptake (Lung [5]): 2.43 % ID/g
- Drug uptake (Brain [6]): 0.54 % ID/g
- Drug uptake (Blood [7]): 2.52 % ID/g
- Drug uptake (Thyroid gland [8]): 8.39 % ID/g
- Drug uptake (Spleen [9]): 0.8 % ID/g
- Drug uptake (Brain [10]): 0.4 % ID/g
- Drug uptake (Kidney [11]): 9.52 % ID/g
- Drug uptake (Intestine [12]): 25.97 % ID/g
- Drug uptake (Blood [13]): 4.12 % ID/g
- Drug uptake (Stomach [14]): 3.12 % ID/organ
- Drug uptake (Stomach [15]): 1.37 % ID/organ
- Drug uptake (Kidney [16]): 9 % ID/g
- Drug uptake (Intestine [17]): 25.7 % ID/g
- Drug uptake (Intestine [18]): 6.9 % ID/g
- Drug uptake (Spleen [19]): 1.79 % ID/g
- Drug uptake (Liver [20]): 16.98 % ID/g
- Drug uptake (Thyroid gland [21]): 21.98 % ID/g
- Drug uptake (Heart [22]): 0.83 % ID/g
- Drug uptake (Heart [23]): 3.45 % ID/g
- Drug uptake (Liver [24]): 24.17 % ID/g
- Drug uptake (Heart [25]): 2.01 % ID/g
- Drug uptake (Brain [26]): 4.56 % ID/g
- logD [27]: 3.26
- Drug uptake (Blood [28]): 3.89 % ID/g
- Drug uptake (Intestine [29]): 10.85 % ID/g
- Drug uptake (Intestine [30]): 2.27 % ID/g
- Drug uptake (Spleen [31]): 2.02 % ID/g
- Drug uptake (Liver [32]): 29.08 % ID/g
- Drug uptake (Brain [33]): 1.36 % ID/g
- Drug uptake (Stomach [34]): 2.12 % ID/organ
- Drug uptake (Thyroid gland [35]): 11.49 % ID/g
- Drug uptake (Stomach [36]): 3.1 % ID/organ
- Drug uptake (Heart [37]): 7.06 % ID/g
- Drug uptake (Stomach [38]): 3.07 % ID/organ
- Drug uptake (Blood [39]): 1.72 % ID/g
- Drug uptake (Kidney [40]): 16.31 % ID/g
- Drug uptake (Liver [41]): 17.57 % ID/g
- Drug uptake (Lung [42]): 6.06 % ID/g
- Drug uptake (Thyroid gland [43]): 8.64 % ID/g
- Drug uptake (Heart [44]): 1.11 % ID/g
- Drug uptake (Kidney [45]): 22.81 % ID/g
- Drug uptake (Spleen [46]): 2.8 % ID/g
- Drug uptake (Lung [47]): 4.81 % ID/g
- Drug uptake (Brain [48]): 2.37 % ID/g
- Drug uptake (Thyroid gland [49]): 14.14 % ID/g
- Drug uptake (Blood [50]): 4.93 % ID/g
- Drug uptake (Kidney [51]): 11.2 % ID/g
- Ratio (Brain [52]): 8.44
Structure (SMILES): Nc1ccc(/C=C/C(=O)/C=C/c2ccc([125I])cc2)cc1
